Test results reported in ChEMBL document CHEMBL3627703, “Synthetic, structural mimetics of the β-hairpin flap of HIV-1 protease inhibit enzyme function” (Bioorg Med Chem, 2015).
The source made the active and inactive calls. No cut-off for these calls is given here.

Assays:
Protease = Protease (Human immunodeficiency virus 1, UniProt Q9YQ12); assay: Inhibition of recombinant HIV-1 protease expressed in Escherichia coli using Arg-Glu (EDANS)-Ser-Gln-Asn-Tyr-Pro-Ile-Val-Gln Lys(DABCYL)-Arg as substrate by spectrofluorometric analysis
In short: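 Recombinant HIV-1 PR refolded from E. coli inclusion bodies, active concentration set by active-site titration, final 30–40 nM. Assay at 25 °C in 10 mM sodium acetate, 1 M NaCl, 2% DMSO, pH 5.0. Fluorogenic substrate at 16.7 μM, inhibitor 0–200 μM (20 mM DMSO stocks). Hydrolysis followed at excitation 340 / emission 490 nm. Ki from fitting to tight-binding competitive inhibition equations.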

[1] = tested on: Human immunodeficiency virus 1; assay: Antiviral activity against HIV-1 infected in human TZM-bl cells assessed as inhibition of viral replication at 50 to 100 uM by luciferase reporter assay; assay type: functional, organism-based
MT4 [2] = assay: Cytotoxicity against human MT4 cells assessed as viable cells at 50 uM after 3 days by tryptan blue dye assay; assay type: cell-based; details: mt4, 72 h
In short: (§1)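 MT-4 cells seeded at 2 × 10⁵ cells/ml in RPMI with 10% heat-inactivated FBS, carrying carrier alone or inhibitor at 10, 50 or 100 μM (0.25% DMSO final), 37 °C, 5% CO₂. Viable cells counted by trypan blue exclusion after three days; triplicate.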

MT4 [3] = assay: Cytotoxicity against human MT4 cells assessed as viable cells at 100 uM after 3 days by tryptan blue dye assay; assay type: cell-based; details: mt4, 72 h; in short: as §1

Sequence of Protease (Q9YQ12 whole entry): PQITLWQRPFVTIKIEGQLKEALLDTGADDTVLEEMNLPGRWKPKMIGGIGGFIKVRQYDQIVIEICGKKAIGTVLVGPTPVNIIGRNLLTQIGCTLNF

SMILES | Ki (Protease) [µM] | further results
CC1=N[C@@H](CC(C)C)C(=O)Nc2cc(C(=O)O)ccc21 | > 200 | –
CC1=N[C@H](CC(C)C)C(=O)N(CC(=O)N2CCN(C(=O)OCc3ccccc3)CC2)c2cc(C(=O)O)ccc21 | 81 | –
CC1=N[C@H](CC(C)C)C(=O)N(CC(=O)N2CCNCC2)c2cc(C(=O)O)ccc21 | > 200 | –
CC1=N[C@H](CC(C)C)C(=O)N(CC(C)C)c2cc(C(=O)OC(C)(C)C)ccc21 | 89 | –
CC1=NCC(=O)Nc2cc(C(=O)O)ccc21 | 199 | –
CC1=N[C@H](CC(C)C)C(=O)N(Cc2ccncc2)c2cc(C(=O)OC(C)(C)C)ccc21 | > 200 | –
CC1=N[C@@H](C)C(=O)Nc2cc(C(=O)O)ccc21 | > 200 | –
CC1=NCC(=O)N(Cc2ccc(C3CCCCC3)cc2)c2cc(C(=O)OC(C)(C)C)ccc21 | 169 | –
CC1=N[C@H](CC(C)C)C(=O)N(CC(=O)N2CCN(C(=O)OC(C)(C)C)CC2)c2cc(C(=O)OC(C)(C)C)ccc21 | 143 | –
CCCCCCCCCCCCCCCCNC(=O)CN1C(=O)[C@@H](CC(C)C)N=C(C)c2ccc(C(=O)OC(C)(C)C)cc21 | 165 | –
CC1=N[C@@H](Cc2ccccc2)C(=O)Nc2cc(C(=O)OC(C)(C)C)ccc21 | 64 | –
CC1=N[C@H](Cc2ccccc2)C(=O)N(Cc2ccc(C3CCCCC3)cc2)c2cc(C(=O)OC(C)(C)C)ccc21 | 131 | –
CCCCCCCCCCNC(=O)CN1C(=O)[C@@H](CC(C)C)N=C(C)c2ccc(C(=O)O)cc21 | 11 | inhibition [1]: Active; Activity (MT4 [2]): Non-toxic; Activity (MT4 [3]): Toxic
CC1=N[C@H](CC(C)C)C(=O)Nc2cc(C(=O)OC(C)(C)C)ccc21 | > 200 | –
CC1=N[C@H](CC(C)C)C(=O)N(CC(=O)NCCc2ccccc2)c2cc(C(=O)O)ccc21 | 75 | –
CC(C)C[C@H]1N=C(c2ccccc2)c2ccc(C(=O)O)cc2N(Cc2ccc(C3CCCCC3)cc2)C1=O | 68 | –
CC1=N[C@H](CC(C)C)C(=O)N(CC(=O)NCCc2ccccc2)c2cc(C(=O)OC(C)(C)C)ccc21 | 95 | –
CC1=N[C@@H](Cc2ccccc2)C(=O)N(Cc2ccc(C3CCCCC3)cc2)c2cc(C(=O)OC(C)(C)C)ccc21 | 54 | –
CC1=N[C@@H](CC(C)C)C(=O)N(Cc2ccc(C3CCCCC3)cc2)c2cc(C(=O)O)ccc21 | 27 | –

SMILES | Ki (Protease) [µM] | further results
CC1=N[C@H](Cc2ccccc2)C(=O)N(Cc2ccc(C3CCCCC3)cc2)c2cc(C(=O)O)ccc21 | 72 | –
CC1=NCC(=O)Nc2cc(C(=O)OC(C)(C)C)ccc21 | > 200 | –
CC1=N[C@@H](Cc2ccccc2)C(=O)N(Cc2ccc(C3CCCCC3)cc2)c2cc(C(=O)O)ccc21 | 47 | –
CC1=N[C@H](CC(C)C)C(=O)N(CC(=O)OC(C)(C)C)c2cc(C(=O)OC(C)(C)C)ccc21 | 119 | –
CCCCCCNC(=O)CN1C(=O)[C@@H](CC(C)C)N=C(C)c2ccc(C(=O)OC(C)(C)C)cc21 | > 200 | –
CC1=N[C@H](CC(C)C)C(=O)N(Cc2ccncc2)c2cc(C(=O)O)ccc21 | > 200 | –
CC1=N[C@H](CC(C)C)C(=O)N(Cc2ccc(-c3ccccc3)cc2)c2cc(C(=O)OC(C)(C)C)ccc21 | 62 | –
CCCCCCCCCCCCCCCCNC(=O)CN1C(=O)[C@@H](CC(C)C)N=C(C)c2ccc(C(=O)O)cc21 | 11 | inhibition [1]: Active; Activity (MT4 [2]): Toxic; Activity (MT4 [3]): Toxic
CC(C)C[C@H]1N=C(c2ccccc2)c2ccc(C(=O)OC(C)(C)C)cc2N(Cc2ccc(C3CCCCC3)cc2)C1=O | 88 | –
CC1=N[C@H](Cc2ccccc2)C(=O)Nc2cc(C(=O)OC(C)(C)C)ccc21 | 88 | –
CCCCCCNC(=O)CN1C(=O)[C@@H](CC(C)C)N=C(C)c2ccc(C(=O)O)cc21 | 75 | –
CC1=N[C@H](CC(C)C)C(=O)N(CC(C)C)c2cc(C(=O)O)ccc21 | > 200 | –
CC1=N[C@@H](C)C(=O)N(Cc2ccc(C3CCCCC3)cc2)c2cc(C(=O)O)ccc21 | 56 | –
CCCCCCCCCCNC(=O)CN1C(=O)[C@@H](CC(C)C)N=C(C)c2ccc(C(=O)OC(C)(C)C)cc21 | > 200 | –
CC1=NCC(=O)N(Cc2ccc(C3CCCCC3)cc2)c2cc(C(=O)O)ccc21 | 85 | –
CC1=N[C@H](CC(C)C)C(=O)N(Cc2ccc(-c3ccccc3)cc2)c2cc(C(=O)O)ccc21 | 21 | inhibition [1]: Active; Activity (MT4 [2]): Non-toxic; Activity (MT4 [3]): Toxic
CC1=N[C@H](CC(C)C)C(=O)N(Cc2ccccc2)c2cc(C(=O)OC(C)(C)C)ccc21 | > 200 | –
CC1=N[C@H](CC(C)C)C(=O)N(Cc2ccc(C3CCCCC3)cc2)c2cc(C(=O)O)ccc21 | 19 | inhibition [1]: Active; Activity (MT4 [2]): Non-toxic; Activity (MT4 [3]): Toxic
CC1=N[C@H](CC(C)C)C(=O)N(CC(=O)N2CCN(C(=O)OCC3c4ccccc4-c4ccccc43)CC2)c2cc(C(=O)OC(C)(C)C)ccc21 | > 200 | –

SMILES | Ki (Protease) [µM] | further results
CCC(C)[C@@H]1N=C(C)c2ccc(C(=O)O)cc2N(Cc2ccc(C3CCCCC3)cc2)C1=O (single isomer, unassigned) | 53 | –
CC1=N[C@@H](CC(C)C)C(=O)Nc2cc(C(=O)OC(C)(C)C)ccc21 | 193 | –
CC1=N[C@H](Cc2ccccc2)C(=O)Nc2cc(C(=O)O)ccc21 | > 200 | –
CC1=N[C@H](CC(C)C)C(=O)N(Cc2ccc(C(C)(C)C)cc2)c2cc(C(=O)O)ccc21 | 46 | –
CC1=N[C@@H](C)C(=O)N(Cc2ccc(C3CCCCC3)cc2)c2cc(C(=O)OC(C)(C)C)ccc21 | 88 | –
CC1=N[C@@H](C)C(=O)Nc2cc(C(=O)OC(C)(C)C)ccc21 | > 200 | –
CC1=N[C@@H](CC(C)C)C(=O)N(Cc2ccc(C3CCCCC3)cc2)c2cc(C(=O)OC(C)(C)C)ccc21 | 76 | –
CCC(C)[C@@H]1N=C(C)c2ccc(C(=O)O)cc2NC1=O (single isomer, unassigned) | 158 | –
CC1=N[C@H](CC(C)C)C(=O)N(Cc2ccccc2)c2cc(C(=O)O)ccc21 | > 200 | –
CC1=N[C@H](CC(C)C)C(=O)N(CC(=O)N2CCN(C(=O)OCC3c4ccccc4-c4ccccc43)CC2)c2cc(C(=O)O)ccc21 | 49 | –
CC1=N[C@H](CC(C)C)C(=O)N(Cc2ccc(C3CCCCC3)cc2)c2cc(C(=O)OC(C)(C)C)ccc21 | 65 | –
CC1=N[C@H](CC(C)C)C(=O)N(CC(=O)O)c2cc(C(=O)O)ccc21 | > 200 | –
CC1=N[C@H](CC(C)C)C(=O)N(Cc2ccc(C(C)(C)C)cc2)c2cc(C(=O)OC(C)(C)C)ccc21 | 147 | –
CCC(C)[C@@H]1N=C(C)c2ccc(C(=O)OC(C)(C)C)cc2N(Cc2ccc(C3CCCCC3)cc2)C1=O (single isomer, unassigned) | 108 | –
CC1=N[C@H](CC(C)C)C(=O)Nc2cc(C(=O)O)ccc21 | > 200 | –
CC1=N[C@@H](Cc2ccccc2)C(=O)Nc2cc(C(=O)O)ccc21 | > 200 | –
CCC(C)[C@@H]1N=C(C)c2ccc(C(=O)OC(C)(C)C)cc2NC1=O (single isomer, unassigned) | > 200 | –
CC1=N[C@H](CC(C)C)C(=O)N(CC(=O)N2CCN(C(=O)OCc3ccccc3)CC2)c2cc(C(=O)OC(C)(C)C)ccc21 | > 200 | –
